Measurements as given in ChEMBL document CHEMBL4052661, “Structure Based Design of N-(3-((1H-Pyrazolo[3,4-b]pyridin-5-yl)ethynyl)benzenesulfonamides as Selective Leucine-Zipper and Sterile-α Motif Kinase (ZAK) Inhibitors” (J Med Chem, 2017).
Blank lines part the entries; values can stand above or below the compound they belong to.

Key:
[1] = target: T1, Mitogen-activated protein kinase kinase kinase 20 (Homo sapiens, UniProt Q9NYL2); experiment: Inhibition of N-terminal GST-tagged recombinant human full-length ZAK expressed in baculovirus infected Sf9 insect cells using MBP as substrate after 30 mins by ADP-Glo assay
Method in brief: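 ZAK activity by ADP-Glo luminescence with MBP as substrate, ATP and serially diluted compound. Reaction started by adding ATP and run 30 min at room temperature. ADP-Glo reagent was added to stop it (40 min), then detection reagent for 30 min before reading luminescence. Curves fitted; each experiment repeated at least 3 times.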
Target sequence in this assay (Q9NYL2 whole entry): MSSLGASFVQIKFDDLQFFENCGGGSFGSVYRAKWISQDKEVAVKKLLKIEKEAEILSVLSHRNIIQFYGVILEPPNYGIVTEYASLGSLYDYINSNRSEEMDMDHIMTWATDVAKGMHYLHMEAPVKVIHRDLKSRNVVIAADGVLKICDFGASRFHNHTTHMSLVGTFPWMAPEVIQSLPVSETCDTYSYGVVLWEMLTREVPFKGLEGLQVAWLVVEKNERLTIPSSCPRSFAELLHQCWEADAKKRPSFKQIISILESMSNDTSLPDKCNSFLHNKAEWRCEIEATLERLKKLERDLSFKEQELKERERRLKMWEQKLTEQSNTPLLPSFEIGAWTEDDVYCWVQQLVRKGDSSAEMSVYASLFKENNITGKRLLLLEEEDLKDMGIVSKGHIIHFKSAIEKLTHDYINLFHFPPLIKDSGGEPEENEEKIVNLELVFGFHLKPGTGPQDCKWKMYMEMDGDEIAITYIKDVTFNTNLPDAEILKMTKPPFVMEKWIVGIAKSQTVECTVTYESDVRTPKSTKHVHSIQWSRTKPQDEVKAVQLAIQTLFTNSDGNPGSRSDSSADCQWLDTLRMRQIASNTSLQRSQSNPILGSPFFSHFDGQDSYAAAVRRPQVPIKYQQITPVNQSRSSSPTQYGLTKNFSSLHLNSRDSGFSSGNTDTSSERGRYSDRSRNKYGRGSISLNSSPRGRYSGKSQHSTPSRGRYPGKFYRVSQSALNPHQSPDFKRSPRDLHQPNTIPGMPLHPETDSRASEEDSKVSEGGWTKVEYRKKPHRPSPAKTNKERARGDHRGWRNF

[2] = target: T2, Serine/threonine-protein kinase B-raf (Homo sapiens, UniProt P15056, V600E); experiment: Inhibition of recombinant human B-RAF V600E mutant using Ser/Thr3 as substrate after 1 hr by FRET-based Z'-Lyte assay
T2 sequence (P15056 2-766 V600E limits assumed): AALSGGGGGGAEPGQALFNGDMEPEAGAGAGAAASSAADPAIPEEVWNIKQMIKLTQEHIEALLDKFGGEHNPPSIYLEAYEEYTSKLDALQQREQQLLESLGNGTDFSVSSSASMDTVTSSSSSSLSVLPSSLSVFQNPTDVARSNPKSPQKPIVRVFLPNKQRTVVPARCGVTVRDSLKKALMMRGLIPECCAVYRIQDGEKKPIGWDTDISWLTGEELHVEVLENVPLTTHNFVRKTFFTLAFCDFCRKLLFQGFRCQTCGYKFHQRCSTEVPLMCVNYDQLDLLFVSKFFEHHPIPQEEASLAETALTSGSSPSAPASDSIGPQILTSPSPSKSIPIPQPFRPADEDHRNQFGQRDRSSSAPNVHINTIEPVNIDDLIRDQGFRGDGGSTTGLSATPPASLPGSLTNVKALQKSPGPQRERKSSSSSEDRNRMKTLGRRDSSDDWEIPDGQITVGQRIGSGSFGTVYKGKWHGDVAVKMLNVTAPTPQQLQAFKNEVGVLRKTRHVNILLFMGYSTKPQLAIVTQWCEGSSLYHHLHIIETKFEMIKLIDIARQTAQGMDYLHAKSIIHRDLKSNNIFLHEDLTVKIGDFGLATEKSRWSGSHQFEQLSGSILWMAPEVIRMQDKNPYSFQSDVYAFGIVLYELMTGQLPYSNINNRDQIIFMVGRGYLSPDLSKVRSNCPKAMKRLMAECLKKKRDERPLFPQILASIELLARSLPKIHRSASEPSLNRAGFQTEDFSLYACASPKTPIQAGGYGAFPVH

[3] = target: Serine/threonine-protein kinase B-raf (Homo sapiens, UniProt P15056); experiment: Inhibition of wild type GST-tagged recombinant human full-length B-RAF expressed in baculovirus expression system using Ser/Thr3 as substrate after 1 hr by FRET-based Z'-Lyte assay
Chain of Serine/threonine-protein kinase B-raf (Homo sapiens, UniProt P15056) (P15056 whole entry): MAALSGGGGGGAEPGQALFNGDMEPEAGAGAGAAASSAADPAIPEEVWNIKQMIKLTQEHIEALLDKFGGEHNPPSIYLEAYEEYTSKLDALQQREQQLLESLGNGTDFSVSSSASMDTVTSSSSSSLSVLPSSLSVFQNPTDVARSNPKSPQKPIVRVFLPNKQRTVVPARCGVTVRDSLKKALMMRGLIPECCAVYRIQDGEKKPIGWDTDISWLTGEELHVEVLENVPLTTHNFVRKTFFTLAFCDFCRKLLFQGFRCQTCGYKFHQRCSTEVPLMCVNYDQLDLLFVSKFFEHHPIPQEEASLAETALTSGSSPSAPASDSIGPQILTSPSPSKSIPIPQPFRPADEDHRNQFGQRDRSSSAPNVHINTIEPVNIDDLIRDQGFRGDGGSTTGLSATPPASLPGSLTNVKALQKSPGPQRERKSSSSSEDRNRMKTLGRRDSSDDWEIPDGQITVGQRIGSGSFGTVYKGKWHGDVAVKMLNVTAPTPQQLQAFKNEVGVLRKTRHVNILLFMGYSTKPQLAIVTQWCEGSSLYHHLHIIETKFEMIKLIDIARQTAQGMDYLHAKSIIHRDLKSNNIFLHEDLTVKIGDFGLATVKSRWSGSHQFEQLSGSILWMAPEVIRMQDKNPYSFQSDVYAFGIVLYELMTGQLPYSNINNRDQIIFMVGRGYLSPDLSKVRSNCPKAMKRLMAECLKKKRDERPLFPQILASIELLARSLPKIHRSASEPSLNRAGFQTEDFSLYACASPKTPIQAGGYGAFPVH
Method in brief: (§1)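 Z'-Lyte FRET assay with Ser/Thr3 peptide in kinase buffer; the final reaction held 0.002 ng B-Raf for wild type. Incubated 1 h at room temperature, then 1 h development to cleave nonphosphorylated peptide, then stop reagent. Means of 3 independent experiments.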

Rattus norvegicus [4] = experiment: AUC (0 to infinity) in Sprague-Dawley rat at 10 mg/kg, po by HPLC/MS analysis; format: ADME, organism-based; design: dose 10 mg/kg, time infinity, route oral; conditions: in vivo
Method in brief: (§2)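 Sprague-Dawley rats given a single oral dose of 10 mg/kg; plasma exposure (AUC), half-life and oral bioavailability derived.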

[5] = Half life in Sprague-Dawley rat at 10 mg/kg, po by HPLC/MS analysis; format: ADME, organism-based; conditions: in vivo; method in brief: as §2
[6] = Oral bioavailability in Sprague-Dawley rat at 10 mg/kg by HPLC/MS analysis; format: ADME, organism-based; conditions: in vivo; method in brief: as §2
[7] = target: T1, Mitogen-activated protein kinase kinase kinase 20; experiment: Binding affinity to partial length human ZAK expressed in Escherichia coli BL21 by active-site-dependent competition assay
Method in brief: (§3)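 Active-site-dependent competition binding (KINOMEscan) run by an outside service across a panel of 468 kinases (403 nonmutated, 65 mutated); reported as binding constant Kd.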
Target sequence in this assay (Q9NYL2 whole entry): as the sequence (Q9NYL2 whole entry) above

Aurora kinase B [8] = target: T3, Aurora kinase B (Homo sapiens, UniProt Q96GD4); experiment: Binding affinity to partial length human AURKB expressed in HEK293 cells by active-site-dependent competition assay; format: cell-based; method in brief: as §3
T3 sequence (Q96GD4 whole entry): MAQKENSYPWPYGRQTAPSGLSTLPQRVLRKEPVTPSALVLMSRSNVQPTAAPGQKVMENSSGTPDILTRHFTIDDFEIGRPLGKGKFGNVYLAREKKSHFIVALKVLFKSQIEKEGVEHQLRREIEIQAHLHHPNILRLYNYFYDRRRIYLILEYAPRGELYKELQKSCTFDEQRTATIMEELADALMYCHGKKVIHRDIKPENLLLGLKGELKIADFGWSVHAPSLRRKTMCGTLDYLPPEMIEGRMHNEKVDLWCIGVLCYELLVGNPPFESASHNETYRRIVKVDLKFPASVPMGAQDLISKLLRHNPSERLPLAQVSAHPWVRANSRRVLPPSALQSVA

[9] = target: T2, Serine/threonine-protein kinase B-raf; experiment: Binding affinity to partial length human BRAF V600E mutant expressed in HEK293 cells by active-site-dependent competition assay; format: cell-based; method in brief: as §3
[10] = target: T4, Tyrosine-protein kinase FRK (Homo sapiens, UniProt P42685); experiment: Binding affinity to partial length human FRK expressed in Escherichia coli BL21 by active-site-dependent competition assay; method in brief: as §3
T4 sequence (P42685 whole entry): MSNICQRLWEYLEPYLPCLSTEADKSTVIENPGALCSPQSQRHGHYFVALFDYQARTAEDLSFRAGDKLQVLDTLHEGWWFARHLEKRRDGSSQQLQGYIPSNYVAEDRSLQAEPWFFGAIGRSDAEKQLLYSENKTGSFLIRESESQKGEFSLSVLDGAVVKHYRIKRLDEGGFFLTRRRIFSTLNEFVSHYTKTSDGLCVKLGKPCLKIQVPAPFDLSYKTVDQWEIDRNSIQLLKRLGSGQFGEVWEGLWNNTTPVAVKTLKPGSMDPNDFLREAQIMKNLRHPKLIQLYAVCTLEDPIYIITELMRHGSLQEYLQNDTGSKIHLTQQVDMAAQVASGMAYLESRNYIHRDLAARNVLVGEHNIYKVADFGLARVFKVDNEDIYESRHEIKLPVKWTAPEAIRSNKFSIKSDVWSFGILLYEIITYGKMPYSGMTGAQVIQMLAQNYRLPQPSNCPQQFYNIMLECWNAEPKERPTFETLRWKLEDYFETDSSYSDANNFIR

[11] = target: T5, Mast/stem cell growth factor receptor Kit (Homo sapiens, UniProt P10721); experiment: Binding affinity to partial length human KIT expressed in Escherichia coli BL21 by active-site-dependent competition assay; method in brief: as §3
T5 sequence (P10721 whole entry): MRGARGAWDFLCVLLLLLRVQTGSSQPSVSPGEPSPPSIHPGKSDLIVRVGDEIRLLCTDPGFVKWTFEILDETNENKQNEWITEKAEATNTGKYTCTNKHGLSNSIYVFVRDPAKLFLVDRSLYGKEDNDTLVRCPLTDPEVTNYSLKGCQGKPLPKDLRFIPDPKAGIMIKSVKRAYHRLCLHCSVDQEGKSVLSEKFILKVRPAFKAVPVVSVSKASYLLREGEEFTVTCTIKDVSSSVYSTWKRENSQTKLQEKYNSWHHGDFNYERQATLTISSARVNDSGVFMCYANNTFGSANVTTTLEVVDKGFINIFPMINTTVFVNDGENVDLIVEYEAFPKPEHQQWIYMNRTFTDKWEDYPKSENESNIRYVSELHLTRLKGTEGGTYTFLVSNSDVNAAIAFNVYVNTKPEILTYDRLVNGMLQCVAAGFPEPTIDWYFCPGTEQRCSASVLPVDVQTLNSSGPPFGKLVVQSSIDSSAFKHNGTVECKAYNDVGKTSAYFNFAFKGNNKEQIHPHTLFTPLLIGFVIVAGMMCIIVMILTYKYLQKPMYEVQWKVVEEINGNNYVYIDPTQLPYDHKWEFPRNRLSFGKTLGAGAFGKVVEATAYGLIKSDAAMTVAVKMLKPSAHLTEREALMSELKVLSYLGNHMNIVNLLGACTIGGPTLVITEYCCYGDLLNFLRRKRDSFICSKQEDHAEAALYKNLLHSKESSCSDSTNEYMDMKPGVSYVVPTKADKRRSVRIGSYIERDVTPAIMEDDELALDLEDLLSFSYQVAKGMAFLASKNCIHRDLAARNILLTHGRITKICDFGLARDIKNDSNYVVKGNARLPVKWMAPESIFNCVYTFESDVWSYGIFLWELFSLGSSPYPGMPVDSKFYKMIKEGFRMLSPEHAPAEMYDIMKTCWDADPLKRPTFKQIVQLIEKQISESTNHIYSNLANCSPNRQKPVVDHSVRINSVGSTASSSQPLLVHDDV

[12] = target: Mast/stem cell growth factor receptor Kit (Homo sapiens, UniProt P10721, L576P); experiment: Binding affinity to partial length human KIT L576P mutant expressed in Escherichia coli BL21 by active-site-dependent competition assay; method in brief: as §3
[13] = target: Mast/stem cell growth factor receptor Kit (Homo sapiens, UniProt P10721, V559D); experiment: Binding affinity to partial length human KIT V559D mutant expressed in Escherichia coli BL21 by active-site-dependent competition assay; method in brief: as §3
[14] = target: T6, Dual specificity mitogen-activated protein kinase kinase 5 (Homo sapiens, UniProt Q13163); experiment: Binding affinity to partial length human MEK5 expressed in HEK293 cells by active-site-dependent competition assay; format: cell-based; method in brief: as §3
T6 sequence (Q13163 whole entry): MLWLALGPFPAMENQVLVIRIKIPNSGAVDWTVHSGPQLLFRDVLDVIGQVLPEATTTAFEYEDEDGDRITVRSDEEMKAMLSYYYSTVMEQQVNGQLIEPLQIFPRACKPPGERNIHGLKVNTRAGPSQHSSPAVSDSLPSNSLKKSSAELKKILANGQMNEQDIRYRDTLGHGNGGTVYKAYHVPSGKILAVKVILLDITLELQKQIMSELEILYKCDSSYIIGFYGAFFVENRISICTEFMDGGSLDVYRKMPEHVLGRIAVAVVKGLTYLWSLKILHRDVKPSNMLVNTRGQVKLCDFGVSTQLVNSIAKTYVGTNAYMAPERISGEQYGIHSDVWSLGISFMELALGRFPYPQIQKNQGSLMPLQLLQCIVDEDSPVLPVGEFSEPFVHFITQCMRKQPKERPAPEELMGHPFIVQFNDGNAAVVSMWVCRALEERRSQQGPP

[15] = target: T7, Serine/threonine-protein kinase SIK1 (Homo sapiens, UniProt P57059); experiment: Binding affinity to partial length human SIK expressed in Escherichia coli BL21 by active-site-dependent competition assay; method in brief: as §3
T7 sequence (P57059 whole entry): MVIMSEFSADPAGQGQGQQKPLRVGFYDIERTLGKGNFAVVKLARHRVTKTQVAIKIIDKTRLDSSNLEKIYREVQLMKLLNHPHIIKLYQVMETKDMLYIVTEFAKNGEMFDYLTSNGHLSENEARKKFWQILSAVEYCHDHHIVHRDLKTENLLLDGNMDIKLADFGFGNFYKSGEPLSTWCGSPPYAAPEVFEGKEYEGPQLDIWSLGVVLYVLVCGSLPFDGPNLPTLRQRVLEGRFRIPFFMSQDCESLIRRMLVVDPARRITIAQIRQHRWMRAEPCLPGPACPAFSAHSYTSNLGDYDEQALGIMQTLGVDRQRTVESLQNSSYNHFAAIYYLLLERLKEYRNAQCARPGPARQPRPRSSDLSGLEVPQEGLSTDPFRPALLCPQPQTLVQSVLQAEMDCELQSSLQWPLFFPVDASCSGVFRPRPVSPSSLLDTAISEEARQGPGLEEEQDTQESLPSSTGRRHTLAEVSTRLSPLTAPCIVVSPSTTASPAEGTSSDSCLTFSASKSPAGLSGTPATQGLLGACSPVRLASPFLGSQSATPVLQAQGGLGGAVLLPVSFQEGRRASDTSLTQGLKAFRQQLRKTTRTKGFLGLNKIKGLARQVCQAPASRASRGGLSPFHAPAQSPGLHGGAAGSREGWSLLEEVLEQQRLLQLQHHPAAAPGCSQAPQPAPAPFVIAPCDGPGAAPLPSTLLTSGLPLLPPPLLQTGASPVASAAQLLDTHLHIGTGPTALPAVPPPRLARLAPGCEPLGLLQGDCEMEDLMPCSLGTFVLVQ

[16] = target: T8, Tyrosine-protein kinase Srms (Homo sapiens, UniProt Q9H3Y6); experiment: Binding affinity to partial length human SRMS expressed in HEK293 cells by active-site-dependent competition assay; format: cell-based; method in brief: as §3
[17] = target: T1, Mitogen-activated protein kinase kinase kinase 20; experiment: Inhibition of partial length human ZAK expressed in Escherichia coli BL21 assessed as remaining activity at 1 uM after 1 hr by KINOMEscan method
Method in brief: (§4)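 Active-site-dependent competition binding screen run by an outside provider across a 468-kinase panel (403 nonmutated, 65 mutated kinases).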

Aurora kinase B [18] = target: T3, Aurora kinase B; experiment: Inhibition of partial length human AURKB expressed in HEK293 cells assessed as remaining activity at 1 uM after 1 hr by KINOMEscan method; format: cell-based; method in brief: as §4
[19] = tested on: Serine/threonine-protein kinase B-raf (Homo sapiens), P15056 [V600E]; experiment: Inhibition of partial length human BRAF V600E mutant expressed in HEK293 cells assessed as remaining activity at 1 uM after 1 hr by KINOMEscan method; format: cell-based; method in brief: as §4
[20] = target: T4, Tyrosine-protein kinase FRK; experiment: Inhibition of partial length human FRK expressed in Escherichia coli BL21 assessed as remaining activity at 1 uM after 1 hr by KINOMEscan method; method in brief: as §4
[21] = target: T5, Mast/stem cell growth factor receptor Kit; experiment: Inhibition of partial length human KIT expressed in Escherichia coli BL21 assessed as remaining activity at 1 uM after 1 hr by KINOMEscan method; method in brief: as §4
[22] = tested on: Mast/stem cell growth factor receptor Kit (Homo sapiens), P10721 [L576P]; experiment: Inhibition of partial length human KIT L576P mutant expressed in Escherichia coli BL21 assessed as remaining activity at 1 uM after 1 hr by KINOMEscan method; method in brief: as §4
Chain of Mast/stem cell growth factor receptor Kit (Homo sapiens), P10721 [L576P] (P10721 whole entry L576P): as the sequence (P10721 whole entry) above, with L576P counted along it

[23] = tested on: Mast/stem cell growth factor receptor Kit (Homo sapiens), P10721 [V559D]; experiment: Inhibition of partial length human KIT V559D mutant expressed in Escherichia coli BL21 assessed as remaining activity at 1 uM after 1 hr by KINOMEscan method; method in brief: as §4
Chain of Mast/stem cell growth factor receptor Kit (Homo sapiens), P10721 [V559D] (P10721 whole entry V559D): as the sequence (P10721 whole entry) above, with V559D counted along it

[24] = target: T9, Dual specificity mitogen-activated protein kinase kinase 5 (Homo sapiens) (UniProt Q13163); experiment: Inhibition of partial length human MEK5 expressed in HEK293 cells assessed as remaining activity at 1 uM after 1 hr by KINOMEscan method; format: cell-based; method in brief: as §4
T9 sequence (whole entry): T6 sequence (Q13163 whole entry)

[25] = target: T7, Serine/threonine-protein kinase SIK1; experiment: Inhibition of partial length human SIK expressed in Escherichia coli BL21 assessed as remaining activity at 1 uM after 1 hr by KINOMEscan method; method in brief: as §4
[26] = target: T8, Tyrosine-protein kinase Srms; experiment: Inhibition of partial length human SRMS expressed in HEK293 cells assessed as remaining activity at 1 uM after 1 hr by KINOMEscan method; format: cell-based; method in brief: as §4
[27] = Protein binding in mouse plasma at 1 uM after 4 hrs by equilibrium dialysis method; format: ADME, cell-free; conditions: read-out: PPB (converted)
Rattus norvegicus [28] = species on record: Rattus norvegicus; experiment: Inhibition of ZAK in Ang-2-induced rat H9c2 cells assessed as downregulation of BNP levels by Western blot analysis
Rattus norvegicus [29] = species on record: Rattus norvegicus; experiment: Inhibition of ZAK in Ang-2-induced rat H9c2 cells assessed as decrease in JNK phosphorylation by Western blot analysis
Rattus norvegicus [30] = species on record: Rattus norvegicus; experiment: Inhibition of ZAK in Ang-2-induced rat H9c2 cells assessed as decrease in p38 phosphorylation by Western blot analysis
Rattus norvegicus [31] = experiment: Inhibition of myocardial hypertrophy in po dosed spontaneous hypertensive WKY rat model assessed as decrease in left ventricular mass at diastole administered for 4 continuous weeks; format: functional, organism-based
Method in brief: (§5)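 Spontaneously hypertensive rats randomized into 3 groups given oral 0, 10 or 20 mg/kg/day for 4 continuous weeks; normotensive Wistar-Kyoto rats as reference; n = 6 per group. After sacrifice, left ventricles were collected to measure mass at diastole and systole; heart sections stained with hematoxylin and eosin for cardiomyocyte arrangement.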

Rattus norvegicus [32] = experiment: Inhibition of myocardial hypertrophy in po dosed spontaneous hypertensive WKY rat model assessed as decrease in left ventricular mass at systole administered for 4 continuous weeks; format: functional, organism-based; method in brief: as §5
Rattus norvegicus [33] = experiment: Inhibition of myocardial hypertrophy in spontaneous hypertensive WKY rat model assessed as decrease in left ventricular mass at systole at 10 to 20 mg/kg, po administered for 4 continuous weeks relative to control; format: functional; method in brief: as §5
Rattus norvegicus [34] = experiment: Inhibition of myocardial hypertrophy in po dosed spontaneous hypertensive WKY rat model assessed as restoration of cardiomyocyte disarrangement to normal phenomena administered for 4 continuous weeks by Hematoxylin and eosin staining-based light microscopic method; format: functional, organism-based; method in brief: as §5
Rattus norvegicus [35] = experiment: Inhibition of myocardial hypertrophy in po dosed spontaneous hypertensive WKY rat model assessed as downregulation of BNP levels administered for 4 continuous weeks by Western blot method; format: functional, organism-based
Method in brief: (§6)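 Spontaneously hypertensive rats given oral 0, 10 or 20 mg/kg/day for 4 continuous weeks alongside normotensive Wistar-Kyoto controls; left ventricles harvested after sacrifice for Western blot analysis.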

Rattus norvegicus [36] = experiment: Inhibition of myocardial hypertrophy in po dosed spontaneous hypertensive WKY rat model assessed as decrease in JNK phosphorylation administered for 4 continuous weeks by Western blot method; format: functional, organism-based; method in brief: as §6
Rattus norvegicus [37] = experiment: Inhibition of myocardial hypertrophy in po dosed spontaneous hypertensive WKY rat model assessed as decrease in p38 phosphorylation administered for 4 continuous weeks by Western blot method; format: functional, organism-based; method in brief: as §6
[38] = target: T2, Serine/threonine-protein kinase B-raf; experiment: Inhibition of partial length human BRAF V600E mutant expressed in HEK293 cells using Ser/Thr3 as substrate after 1 hr by FRET-based Z'-Lyte assay
Method in brief: as §1, with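 “reagent. Controls: phosphopeptide for 100% phosphorylation, buffer instead of ATP for 100% inhibition, DMSO vehicle for 0% inhibition.” for “reagent.”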

Rattus norvegicus [39] = experiment: Inhibition of myocardial hypertrophy in spontaneous hypertensive WKY rat model assessed as left ventricular mass at diastole at 20 mg/kg, po administered for 4 continuous weeks (reference value: 1.2 +/- 0.052 g); format: functional; method in brief: as §5

- IC50 [1]: 16.8 nM
- IC50 [2]: > 10 µM
- IC50 [3]: > 1 µM
Compound: COc1n[nH]c2ncc(C#Cc3c(F)ccc(NS(=O)(=O)c4ccc(Cl)cc4)c3F)cc12

- AUC (Rattus norvegicus [4]): 253794 µg/L/h
- half-life [5]: 2080 min
- bioavailability [6]: 20%
- IC50 [1]: 3.3 nM
- IC50 [2]: > 3 µM
- IC50 [3]: > 1 µM
- Kd [7]: 2.7 nM
- Kd (Aurora kinase B [8]): 64 nM
- Kd [9]: 50 nM
- Kd [10]: 22 nM
- Kd [11]: 460 nM
- Kd [12]: 210 nM
- Kd [13]: 180 nM
- Kd [14]: 88 nM
- Kd [15]: 45 nM
- Kd [16]: 64 nM
- Activity [17]: 3%
- Activity (Aurora kinase B [18]): 2.4%
- Activity [19]: 9.9%
- Activity [20]: 1.9%
- Activity [21]: 6.2%
- Activity [22]: 5.5%
- Activity [23]: 2.9%
- Activity [24]: 0.9%
- Activity [25]: 1.5%
- Activity [26]: 3.9%
- fraction unbound at 4 h, 1 µM [27]: 0.002
- inhibition (Rattus norvegicus [28]): Dose-dependent effect
- inhibition (Rattus norvegicus [29]): Dose-dependent effect
- inhibition (Rattus norvegicus [30]): Dose-dependent effect
- IC50 [38]: > 10 µM
Compound: COc1n[nH]c2ncc(C#Cc3c(F)ccc(NS(=O)(=O)c4cccc(C#N)c4)c3F)cc12
- inhibition (Rattus norvegicus [31]): Dose-dependent effect
- inhibition (Rattus norvegicus [32]): Dose-dependent effect
- inhibition (INH) (Rattus norvegicus [33]): 3 - 8%
- inhibition (Rattus norvegicus [34]): Dose-dependent effect
- inhibition (Rattus norvegicus [35]): Dose-dependent effect
- inhibition (Rattus norvegicus [36]): Dose-dependent effect
- inhibition (Rattus norvegicus [37]): Dose-dependent effect
- Activity (Rattus norvegicus [39]): 0.95 g

- IC50 [1]: 4.2 nM
- IC50 [2]: 0.902 µM
- IC50 [3]: > 6 µM
Compound: COc1n[nH]c2ncc(C#Cc3c(F)ccc(NS(=O)(=O)c4cccc(Cl)c4)c3F)cc12

- IC50 [1]: > 30000 nM
- IC50 [2]: > 10 µM
- IC50 [3]: > 10 µM
Compound: Cn1ncc2cc(C#Cc3c(F)ccc(NS(=O)(=O)c4cccc(Cl)c4)c3F)cnc21
